Measurements: ChEMBL document CHEMBL1799990, “Triazole and dihydroimidazole alkaloids from the marine sediment-derived fungus Penicillium paneum SD-44” (J Nat Prod, 2011)
Calls of active or inactive are those of the source. The calls are words filed in the database; no cut-off is given here.

Columns and labels:
Escherichia coli = assay: Antibacterial activity against Escherichia coli by disk diffusion method; type: functional, organism-based
In short: (§1)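 Disk diffusion assay against the two bacteria, run alongside chloramphenicol as the positive control.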

[1] = system: Fusarium oxysporum f. sp. vasinfectum; assay: Antifungal activity against Fusarium oxysporum f. sp. vasinfectum by disk diffusion method; type: functional, organism-based
In short: (§2)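 Disk diffusion assay against the five plant-pathogenic fungi, run alongside amphotericin B as the positive control.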

[2] = system: Botryosphaeria berengeriana; assay: Antifungal activity against Physalospora pyricola by disk diffusion method; type: functional, organism-based; in short: as §2
Alternaria brassicae = assay: Antifungal activity against Alternaria brassicae by disk diffusion method; type: functional; in short: as §2
Staphylococcus aureus = assay: Antibacterial activity against Staphylococcus aureus by disk diffusion method; type: functional, organism-based; in short: as §1
[3] = Antifungal activity against Coniella diplodiella by disk diffusion method; type: functional; in short: as §2
Aspergillus niger = assay: Antifungal activity against Aspergillus niger by disk diffusion method; type: functional, organism-based; in short: as §2
SMMC-7721 = assay: Cytotoxicity against human SMMC7721 cells; type: functional, cell-based
Bel-7402 = assay: Cytotoxicity against human Bel7402 cells; type: functional, cell-based
A549 = assay: Cytotoxicity against human A549 cells; type: functional, cell-based

Structure (SMILES)	Activity (Escherichia coli)	Activity [1]	Activity [2]	Activity (Alternaria brassicae)	Activity (Staphylococcus aureus)	Activity [3]	Activity (Aspergillus niger)	IC50 (SMMC-7721) [µM]	IC50 (Bel-7402) [µM]	IC50 (A549) [µM]
O=C1N[C@H]2[C@H](c3ccc(O)cc3)N=CN2c2ccccc21	inactive	inactive	inactive	inactive	inactive	inactive	inactive			
O=C(O)c1ccccc1-n1ncnc1Cc1ccc(O)cc1 [PENIPANOID A]	inactive	inactive	inactive	inactive	inactive	inactive	inactive	54.2		
O=c1[nH]c(Cc2ccc(O)cc2)nc2ccccc12	inactive	inactive	inactive	inactive	inactive	inactive	inactive		19.8	17.5
O=c1[nH]cc(F)c(=O)[nH]1 [FLUOROURACIL]								13	21.8	13.7
O=C(c1ccc(O)cc1)c1nc2ccccc2c(=O)[nH]1	inactive	inactive	inactive	inactive	inactive	inactive	inactive			
